Series [1] in a line: Partition coefficient (logP). Particulars: octanol/water; call rule not given here. The format is physicochemical.
Series [2] in a line: Relative toxicity was evaluated as ED50 for KB cell line to that of ED50 for T.B. brucei. The format is organism-based. Particulars: trypanosoma brucei brucei, KB cells versus Trypanosoma brucei brucei; read-out: Relative toxicity. The method in brief: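 Ratio of ED50 against KB cells to ED50 against T. b. brucei bloodstream forms, each from the 3-day Alamar Blue assays.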

Series [3] can be described thus: Evaluated for its inhibitory activity against KB cells. The format is functional. Particulars: Homo sapiens, read-out: ED50 (the source's name). In outline: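 KB cells (human oral pharyngeal carcinoma) grown in RPMI with 10% calf foetal serum at 37 °C, 5% CO2 in humidified air. Exposed to compound for 3 days under the same conditions, then viability read by Alamar Blue assay; ED50 reported.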

The test system of series [4] is Trypanosoma brucei brucei. Description: Inhibitory activity against Trypanosoma brucei. The note with it: read-out: ED50 (the source's name). The format is functional. In outline:
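T. b. brucei S427 bloodstream trypomastigotes kept in HMI-18 with 20% heat-inactivated FCS at 37 °C, 5% CO2. Parasites at 2 × 10^5/mL were mixed 1:1 with compound, run in triplicate as a 3-fold dilution series from 30 μM top. Incubated 3 days at 37 °C; Alamar Blue read-out on day 3 gave ED50. Pentamidine positive control.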

The subject of series [5] is Leishmania donovani. Description: Inhibitory activity against Leishmania donovani. The format is functional. The note with it: read-out: ED50 (the source's name). The method in brief:
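Starch-elicited peritoneal macrophages from female CD1 mice were plated at 4 × 10^4/well in RPMI-1640 with 10% HIFCS. After 24 h they were infected at 10:1 with L. donovani amastigotes (MHOM/ET/67/L82, hamster-passaged). Drug was given as a 3-fold dilution series in quadruplicate for 5 days. Activity was scored as the percentage of macrophages cleared of amastigotes. Sodium stibogluconate control.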

In series [6] the test system is Trypanosoma cruzi. Description: Evaluated for its inhibitory activity against Trypanosoma cruzi; NA= not active at 30 umol. The format is functional, organism-based. In outline:
(§1)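 Starch-elicited female CD1 mouse peritoneal macrophages (4 × 10^4/well, RPMI-1640, 10% HIFCS) were infected after 24 h at 5:1 with T. cruzi Y trypomastigotes derived from MDCK cultures. Drug was applied as a 3-fold dilution series in quadruplicate for 3 days. Activity was the percentage of macrophages cleared of amastigotes. Nifurtimox control.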

The test system of series [7] is Leishmania donovani. Description: Percent decrease in viable parasitesrelative to the control at 30 uM. The format is functional. In outline:
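Single concentration of 30 μM in the intracellular amastigote macrophage assays. Inhibition is expressed as the percent decrease in viable parasites relative to untreated control.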

Series [8] concerns Trypanosoma cruzi. Description: Evaluated for its inhibitory activity against Trypanosoma cruzi. The format is functional. The note with it: read-out: ED50 (the source's name). In outline:
as §1

Molecules are shown by their SMILES. pEC50: −log10 of the molar value. Where only a bound is given, the exact number is not on record here.

`CCCC(CC)OC(=O)CNC(=O)C(CSc1ccc([N+](=O)[O-])cc1[N+](=O)[O-])NC(=O)CCC(NC(=O)OCc1ccccc1)C(=O)OC(CC)CCC` (stereo not drawn): in series [1], the logP came out at 6.87.
With `O=C(CCC(NC(=O)OCc1ccccc1)C(=O)OC1CCCCC1)NC(CSc1ccc([N+](=O)[O-])cc1[N+](=O)[O-])C(=O)NCC(=O)OC1CCCCC1` (stereo not drawn), the selectivity ratio in series [2] turned out to be 243. Moreover, the logP in series [1] was 6.65. The pEC50 was 4.29 in series [3] and 6.68 in series [4].
The compound `CCOC(=O)CNC(=O)C(CSc1ccc([N+](=O)[O-])cc1[N+](=O)[O-])NC(=O)CCC(NC(=O)OCc1ccccc1)C(=O)O` (stereo not drawn) had a logP in series [1] of 1.82. In addition, in the series on Leishmania donovani [5], the pEC50 was less than 4.52.
Consider `CCC(C)OC(=O)CNC(=O)C(CSc1ccc([N+](=O)[O-])cc1[N+](=O)[O-])NC(=O)CCC(NC(=O)OCc1ccccc1)C(=O)O` (stereo not drawn), for which the “Activity against T. cruzi” value with Trypanosoma cruzi [6] is “not active at 30 umol”. Also, the logP in series [1] came out at 2.72. Moreover, the pEC50 (in the series on Leishmania donovani [5]; in series [4]) was 4.70 each time.
Take `COC(=O)CNC(=O)C(CSc1ccc([N+](=O)[O-])cc1[N+](=O)[O-])NC(=O)CCC(NC(=O)OCc1ccccc1)C(=O)O` (stereo not drawn): the logP in series [1] was 1.32. The pEC50 with Leishmania donovani [5] is less than 4.52.
As for `CCC(C)OC(=O)CNC(=O)C(CSc1ccc([N+](=O)[O-])cc1[N+](=O)[O-])NC(=O)CCC(NC(=O)OCc1ccccc1)C(=O)OC(C)CC` (stereo not drawn), the selectivity ratio in series [2] came out at 150. In series [1], the logP came out at 4.91. Further, the inhibition at 30 µM in the series with Leishmania donovani [7] stood at 36%. For the same compound, the pEC50 in series [3] is less than 3.52; in the series with Leishmania donovani [5], less than 4.52; in series [4], 5.70.
As for `CC(C)CCC(C)OC(=O)CNC(=O)C(CSc1ccc([N+](=O)[O-])cc1[N+](=O)[O-])NC(=O)CCC(NC(=O)OCc1ccccc1)C(=O)OC(C)CCC(C)C` (stereo not drawn), in series [2], the selectivity ratio is more than 9. Further, the logP in series [1] came to 7.71. For the same compound, at 30 µM the inhibition with Leishmania donovani [7] was 70%. The pEC50 in series [3] is less than 3.52; in the series on Leishmania donovani [5], less than 4.52; in series [4], 4.46.
On to `CCC(CC)OC(=O)CNC(=O)C(CSc1ccc([N+](=O)[O-])cc1[N+](=O)[O-])NC(=O)CCC(NC(=O)OCc1ccccc1)C(=O)OC(CC)CC` (stereo not drawn), for which the selectivity ratio in series [2] worked out at 57. This compound also came in with a logP in series [1] of 5.89. The compound further came in with an inhibition at 30 µM with Leishmania donovani [7] of 17%. Further, the pEC50 was 3.67 in series [3], less than 4.52 in the series on Leishmania donovani [5] and 5.43 in series [4].
Take `O=C(CCC(NC(=O)OCc1ccccc1)C(=O)OCCCl)NC(CSc1ccc([N+](=O)[O-])cc1[N+](=O)[O-])C(=O)NCC(=O)OCCCl` (stereo not drawn): in series [2], the selectivity ratio was 101. The compound further had a logP in series [1] of 3.6. Also, the pEC50 in series [3] was 4.31; with Leishmania donovani [5], 5.00; in series [4], 6.31.
For `COCCOC(=O)CNC(=O)C(CSc1ccc([N+](=O)[O-])cc1[N+](=O)[O-])NC(=O)CCC(NC(=O)OCc1ccccc1)C(=O)OCCOC` (stereo not drawn), the selectivity ratio in series [2] came to 0.07. Moreover, the logP in series [1] came out at 1.56. For the same compound, the pEC50 in series [3] is 6.15; in the series on Leishmania donovani [5], 4.70; in series [4], 5.00.
Regarding `O=C(CCC(NC(=O)OCc1ccccc1)C(=O)OCCCCCl)NC(CSc1ccc([N+](=O)[O-])cc1[N+](=O)[O-])C(=O)NCC(=O)OCCCCCl` (stereo not drawn), the selectivity ratio in series [2] amounted to 0.12. In addition, the pEC50 was 4.55 in the series on Trypanosoma cruzi [8], 6.42 in series [3], less than 4.52 in the series on Leishmania donovani [5] and 5.52 in series [4]. The logP in series [1] turned out to be 5.56.
`CC(C)OC(=O)CNC(=O)C(CSc1ccc([N+](=O)[O-])cc1[N+](=O)[O-])NC(=O)CCC(NC(=O)OCc1ccccc1)C(=O)OC(C)C` (stereo not drawn): the “Activity against T. cruzi” value with Trypanosoma cruzi [6] was “not active at 30 umol”. Moreover, the selectivity ratio in series [2] turned out to be 13.5. This compound registered a logP in series [1] of 3.93. The pEC50 in series [3] was 3.57; in the series on Leishmania donovani [5] it was 5.11; in series [4], 4.70.

For the origin of these results see ChEMBL document CHEMBL1134692, “QSAR study on the contribution of log P and E(s) to the in vitro antiprotozoal activity of glutathione derivatives” (J Med Chem, 2001).
